Experimental findings from PubChem BioAssay AID624042 (Vanderbilt High Throughput Screening Facility, 2012) are described below.

Sequence of G protein-activated inward rectifier potassium channel 2 (Homo sapiens) + G protein-activated inward rectifier potassium channel 1 (Homo sapiens) (P48051 whole entry, looked up): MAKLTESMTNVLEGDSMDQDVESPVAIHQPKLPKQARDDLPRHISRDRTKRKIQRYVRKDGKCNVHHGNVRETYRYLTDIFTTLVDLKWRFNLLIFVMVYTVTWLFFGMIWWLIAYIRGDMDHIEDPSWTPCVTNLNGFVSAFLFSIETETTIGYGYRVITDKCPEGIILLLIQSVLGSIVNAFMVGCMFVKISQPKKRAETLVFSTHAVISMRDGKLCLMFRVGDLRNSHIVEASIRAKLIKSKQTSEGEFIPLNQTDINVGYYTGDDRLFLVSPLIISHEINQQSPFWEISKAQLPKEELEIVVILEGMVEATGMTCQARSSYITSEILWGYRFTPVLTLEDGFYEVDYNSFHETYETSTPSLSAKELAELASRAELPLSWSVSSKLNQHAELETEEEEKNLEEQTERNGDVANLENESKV
Sequence of G protein-activated inward rectifier potassium channel 2 (Homo sapiens) + G protein-activated inward rectifier potassium channel 1 (Homo sapiens) (P48549 whole entry, looked up): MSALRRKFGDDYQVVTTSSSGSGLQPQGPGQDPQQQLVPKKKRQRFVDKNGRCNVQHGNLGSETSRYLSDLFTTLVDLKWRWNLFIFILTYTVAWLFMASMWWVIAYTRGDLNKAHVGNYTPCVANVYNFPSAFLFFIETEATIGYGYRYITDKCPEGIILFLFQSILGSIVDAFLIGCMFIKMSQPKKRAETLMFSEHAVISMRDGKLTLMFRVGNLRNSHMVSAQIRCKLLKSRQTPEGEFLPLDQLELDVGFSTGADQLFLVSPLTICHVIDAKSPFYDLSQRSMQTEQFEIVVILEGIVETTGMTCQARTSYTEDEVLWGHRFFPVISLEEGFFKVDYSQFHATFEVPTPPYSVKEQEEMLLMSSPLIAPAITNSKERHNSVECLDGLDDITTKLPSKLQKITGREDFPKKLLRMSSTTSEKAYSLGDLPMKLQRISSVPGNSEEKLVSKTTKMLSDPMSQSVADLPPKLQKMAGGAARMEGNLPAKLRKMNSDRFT

This experiment addresses G protein-activated inward rectifier potassium channel 2 (Homo sapiens) + G protein-activated inward rectifier potassium channel 1 (Homo sapiens) (UniProt P48051+P48549). The experiment can be described thus: GIRK1/2 Tl+ flux activators after pertussis toxin – cell-based, HEK-293 hGIRK1/2, pertussis toxin-treated, thallium flux, FluoZin-2, mechanism study for GIRK activator project, dose response (AID 624042). The conditions noted are these: HEK-293 hGIRK1/2 PTX-treated. In outline: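 System: PTX-treated HEK-293 rmGlu8/hGIRK1/2 stable cell line; medium: overnight pretreatment with 400 ng/mL pertussis toxin (PTX); also added: thallium stimulus containing EC20 glutamate; incubation: PTX pretreatment overnight at 37 °C, compounds 4 min before thallium; technique: thallium-flux fluorescence with FluoZin-2 AM dye, sampled at 1 Hz; controls: vehicle wells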
In the case of `Cc1ccc(NC(=O)Cc2ccccc2Cl)cc1S(=O)(=O)N(C)C`, the EC50 (commonly the concentration giving half of the maximal effect) is 2180 nM.
Regarding `Cc1ccc(-c2nnn(CC(=O)NC3CC4CCC3C4)n2)cc1` (centres undefined), the EC50 was 4220 nM.
Regarding `Cc1cc(NC(=O)Nc2ccccc2)n(-c2ccccc2)n1`, the EC50 was 3620 nM.
In the case of `CCOc1ccccc1Nc1nnc(Cc2ccccc2Cl)c(=O)[nH]1`, the EC50 was 1860 nM.
